Assay [1] in a line: inhibitors of TNFa-induced NFkB p65 translocation, primary screen, imaging, HUVEC, MLSMR starter and 10KST1 sets (AID 438;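 active means inhibition above 20% together with a positive visual image hit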;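 further: compound added about 3h40 before a 20 min TNFalpha stimulation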;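 on inhibition: signal is the nuclear over cytoplasmic p65 intensity ratio per well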). The following applies: HUVEC TNFa-induced p65 nuclear translocation; cell count: measured here: nuclei count (cytotoxicity indicator), at 2.08 µM; inhibition: at 2 µM, stronger effect = higher value, 0% TNFa-plus-vehicle, 100% no-TNFa wells.
Assay [2] can be described thus: inhibitors of E-selectin induction by TNFa, primary screen, imaging, HUVEC, immunofluorescence, MLSMR starter and 10KST1 sets (AID 487;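 active means visually confirmed hit in the image check and inhibition above 20%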;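 on inhibition: signal is fraction of cell area covered by stained E-selectin grains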;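 on nuclei count: 100% = median nuclei count of all wells on the same plate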). The settings on record: HUVEC TNFalpha-induced E-selectin immunofluorescence imaging, at 2 µM; inhibition: stronger effect = higher value; nuclei count: measured here: cell number, toxicity.
Assay [3] is described as follows: DUSP6 inhibitors restoring Erk phosphorylation by chemical complementation, primary imaging in DUSP6-transfected HeLa (AID 609;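 active means compounds giving at least 50% inhibition in the cell-based MKP-3 phosphatase rescue imaging test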;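 on inhibition: phospho-Erk level distribution per well compared with pooled transfected vehicle control wells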). The settings on record: HeLa MKP-3 transfected, phospho-Erk imaging KS statistic, at 10 µM, cells stimulated with TPA for 15 min.
Assay [4] deals with Dual specificity protein phosphatase 6 (Homo sapiens) (UniProt Q16828). The description is as above. The following applies: HeLa MKP-3 transfected, phospho-Erk imaging KS statistic; at 10 µM; stronger effect = higher value; cells stimulated with TPA for 15 min.
The target of assay [5] is Voltage-gated potassium channel subunit beta-2 (Rattus norvegicus) (UniProt P62483). The assay is described as follows: KvBeta enzyme negative modulators, primary screen, biochemical, NADPH fluorescence (AID 622;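 active means fluorescence slope higher than the sample average by over 3 SD, cut at about -0.22 in these data, passing the limit was not always enough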;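 further: slope of raw intensity against log time taken from 70 to 1610 s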). The settings on record: recombinant KvBeta, 4-cyanobenzaldehyde reduction, at 10 µM, stronger effect = higher value.
Assay [6] has the same target. The experiment in a line: KvBeta positive modulators, primary screen, biochemical, NADPH fluorescence (AID 623;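 active means NADPH fluorescence slope more negative than the mean of all samples by about 3 SD, 99.7% confidence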;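 further: fluorescence intensity change per second fitted from 20 to 320 s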). The settings on record: Recombinant KvBeta, NADPH fluorescence decrease slope, 10 min; at 10 µM; stronger effect = lower value.
Assay [7] has as its target Alpha-2C adrenergic receptor (Homo sapiens) (UniProt P18825). The experiment in a line: modulators of alpha2C/GIRK thallium flux, primary screen, cell-based, HEK293 alpha2C/GIRK1/2 (AID 624;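 active means fluorescence slope after compound addition differing from the mean of all screened samples at 99.7% confidence, in either direction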;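 further: slope of fluorescence ratio to pre-addition baseline per second over 15 to 24 s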). The settings on record: thallium flux BTC fluorescence, at 10 µM, actives lie on both sides.
Assay [8] in a line: inhibitors of larval lipid processing in zebrafish, primary screen, whole organism, PED6 fluorescence, gall bladder and intestine (AID 686).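 Further: larvae 5 to 7 days old with five fish per well; signal comes from phospholipase A2 cleavage of quenched PED6 carried via bile; overnight exposure to compound and PED6 before scoring.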 The settings on record: Zebrafish larvae PED6 lipid processing, fluorescence scoring; screened at 20 µM (by protocol). The method, boiled down: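 System: live zebrafish larvae aged 5-7 days, whole organism; measure: graded gall bladder and intestinal fluorescence inhibition per well; incubation: overnight exposure; reagent: ingested quenched lipid PED6 at 100 nM; signal: By-eye fluorescence microscopy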

Assay [9] can be described thus: inhibitors of Chlamydomonas gravitaxis, primary screen, whole organism, Chlamydomonas reinhardtii, WT vs cilia-less mutant, absorbance, 96-well (AID 463189;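 active means inhibition at or above 50% relative to wild type and mutant plate controls; inactive means inhibition below 50%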;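 further: 0% = wild type cc124 cells in DMSO and 100% = ciliumless bld1 mutant cells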). The settings on record: OD600 absorbance, 2 days, at 10 µM, stronger effect = higher value.
The mark [10] stands for this setting: measured here: cell density z-score.
Where [11] appears, read: measured here: nuclear c-Myc green intensity z-score.
Setting [12] is: measured here: nuclear pErk red intensity z-score, stronger effect = higher value.

Activity calls are given as the source filed them.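 How the source made its calls, unless noted: active means a full or partial loss of lipid-probe fluorescence in the fish gall bladder, intestine or both, judged by eye; inactive means no fluorescence loss, or compound toxic to the fish.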

By inhibition is commonly meant the change of the read-out against control, counted positive when it falls.

Sequence of Dual specificity protein phosphatase 6 (Homo sapiens) (Q16828 whole entry, looked up): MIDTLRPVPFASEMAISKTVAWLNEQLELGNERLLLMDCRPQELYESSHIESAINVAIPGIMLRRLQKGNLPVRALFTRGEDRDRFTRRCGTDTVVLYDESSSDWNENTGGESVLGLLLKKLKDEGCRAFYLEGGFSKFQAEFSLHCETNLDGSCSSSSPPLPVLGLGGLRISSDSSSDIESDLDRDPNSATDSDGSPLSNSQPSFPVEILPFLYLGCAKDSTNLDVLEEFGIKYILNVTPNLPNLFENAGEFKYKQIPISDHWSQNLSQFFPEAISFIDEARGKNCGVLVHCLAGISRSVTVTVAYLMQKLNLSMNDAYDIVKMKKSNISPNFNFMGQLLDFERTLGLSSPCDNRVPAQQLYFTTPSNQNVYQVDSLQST
Sequence of Alpha-2C adrenergic receptor (Homo sapiens) (P18825 whole entry, looked up): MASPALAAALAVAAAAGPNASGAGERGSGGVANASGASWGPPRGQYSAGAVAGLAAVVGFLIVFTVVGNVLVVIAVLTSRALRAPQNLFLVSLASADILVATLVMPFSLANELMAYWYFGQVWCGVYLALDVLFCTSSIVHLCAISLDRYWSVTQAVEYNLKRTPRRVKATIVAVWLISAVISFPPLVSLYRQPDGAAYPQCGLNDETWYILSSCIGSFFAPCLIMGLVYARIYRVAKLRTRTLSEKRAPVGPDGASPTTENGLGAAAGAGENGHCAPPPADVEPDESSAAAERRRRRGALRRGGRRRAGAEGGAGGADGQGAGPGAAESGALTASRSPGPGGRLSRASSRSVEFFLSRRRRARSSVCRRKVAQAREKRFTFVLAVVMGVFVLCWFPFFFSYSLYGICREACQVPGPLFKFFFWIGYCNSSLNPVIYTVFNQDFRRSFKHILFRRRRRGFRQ
Sequence of Voltage-gated potassium channel subunit beta-2 (Rattus norvegicus) (P62483 whole entry, looked up): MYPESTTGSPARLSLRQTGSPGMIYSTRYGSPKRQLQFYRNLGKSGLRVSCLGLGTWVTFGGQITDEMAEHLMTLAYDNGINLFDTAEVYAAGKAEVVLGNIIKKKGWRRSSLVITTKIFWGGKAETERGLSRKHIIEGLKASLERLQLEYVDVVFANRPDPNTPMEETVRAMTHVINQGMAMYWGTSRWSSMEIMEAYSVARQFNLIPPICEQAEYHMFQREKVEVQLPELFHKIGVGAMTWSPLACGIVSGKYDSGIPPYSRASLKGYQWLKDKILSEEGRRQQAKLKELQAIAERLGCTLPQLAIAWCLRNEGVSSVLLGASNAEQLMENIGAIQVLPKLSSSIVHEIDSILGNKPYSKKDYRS

As for `Cc1c(C(=O)O)c(=S)sn1CCOc1ccccc1`, in [1], the cell count is 646. The inhibition was -1.9% (inactive) in assay [1], 16.3% (inactive) in [2], 14% (inactive) in assay [4] and 4.87% (inactive) in [9]. Besides, in [2], the nuclei count was 159%. The z-score was 0.114 in assay [3] (setting [10]), 1.14 in assay [3] (setting [11]) and 0.102 in [3] (setting [12]). The fluorescence slope in assay [5] was -0.256 (inactive). For the same compound, in assay [6], the NADPH fluorescence slope is 1.3e-05 (inactive). The slope in [7] is 0.00412 (inactive). In assay [8], the compound was called inactive.
Regarding `C=COC(=O)CSc1nc(-c2cccs2)ccc1C#N`, in [1], the cell count was determined as 659. Also, the inhibition is -10.8% (inactive) in [1], -26.9% (inactive) in assay [2], -5.62% (inactive) in assay [4] and 8.37% (inactive) in [9]. In assay [2], the nuclei count worked out at 152%. Further, the z-score was -1.42 in [3] (setting [10]), 1.7 in assay [3] (setting [11]) and 0.138 in assay [3] (setting [12]). Moreover, the fluorescence slope in assay [5] was -0.385 (inactive). In addition, the NADPH fluorescence slope in assay [6] is -2.3e-06 (inactive). Also, in assay [7], the slope is 0.0065 (inactive). For the same compound, the compound was classed as inactive in assay [8].
In the case of `N#Cc1c(NC(=O)CCC(=O)O)sc2c1CCCC2`, in assay [1], the cell count was found to be 715. The inhibition in assay [1] was -11.6% (inactive); in assay [2] it was -10.3% (inactive); in assay [4] it was -7.28% (inactive); in assay [9], -7.91% (inactive). The compound also gave a nuclei count in assay [2] of 186%. For the same compound, the z-score in assay [3] (setting [10]) was -1.16; in assay [3] (setting [11]), 1.41; in assay [3] (setting [12]), -1.22. The fluorescence slope in [5] is -0.388 (inactive). In [6], the NADPH fluorescence slope is -5e-05 (inactive). Moreover, the slope in [7] was 0.00575 (inactive). Besides, the call in [8] was inactive.
As to `CCn1cc(C(=O)NCCCN(C)C)c(=O)c2cc(F)c(N3CCN(C)CC3)cc21`, the cell count in [1] turned out to be 360. In addition, the inhibition in assay [1] was -2.8% (inactive); in assay [2] it was -88% (inactive); in [4] it was -7.28% (inactive); in assay [9], 22% (inactive). Moreover, the nuclei count in [2] came to 130%. Moreover, the results for the z-score in assay [3] (setting [10]), in assay [3] (setting [11]) and in assay [3] (setting [12]) were -0.583, 1.7 and -0.542, respectively. In addition, in assay [5], the fluorescence slope is -0.286 (inactive). In addition, in assay [6], the NADPH fluorescence slope was -5e-06 (inactive). Also, the slope in assay [7] was 0.00472 (inactive). Besides, the compound was classed as inactive in [8].
On to `COc1cc(/C=N/O)ccc1OCc1ccc(C(=O)O)cc1`, for which the cell count in assay [1] came out at 587. Moreover, the inhibition in assay [1] was -21.9% (inactive); in assay [2], -51.1% (inactive); in assay [4], -0.608% (inactive); in assay [9], -7.38% (inactive). In [2], the nuclei count was 154%. For the same compound, the z-score in assay [3] (setting [10]) was -1.09; in assay [3] (setting [11]) it was 0.882; in assay [3] (setting [12]), 0.52. In assay [5], the fluorescence slope was -0.357 (inactive). The NADPH fluorescence slope in assay [6] is -5.9e-05 (inactive). Further, in assay [7], the slope is 0.00492 (inactive). The outcome in [8] was inactive.
Consider `Cc1nc(SCC(N)=O)[nH]c(=O)c1Cc1ccc(OC(C)C)cc1`, for which, in [1], the cell count turned out to be 585. Also, the inhibition was 5.2% (inactive) in assay [1], 22.1% (inactive) in assay [2], 3.5% (inactive) in [4] and -1.58% (inactive) in [9]. Moreover, in assay [2], the nuclei count was 150%. The z-score in assay [3] (setting [10]) was -0.515; in assay [3] (setting [11]), 0.503; in assay [3] (setting [12]) it was 0.0528. Further, the fluorescence slope in [5] is -0.331 (inactive). For the same compound, in assay [6], the NADPH fluorescence slope is 2.9e-05 (inactive). Moreover, the slope in assay [7] is 0.00497 (inactive). The call in [8] was inactive.
In the case of `CCOc1ccc(Cc2nc(N)nc(N)n2)cc1`, the cell count in [1] was 344. Moreover, the inhibition in assay [1] is -18.3% (inactive); in assay [2] it was -269% (inactive); in assay [4], -8.76% (inactive); in assay [9], 6.25% (inactive). Further, the nuclei count in assay [2] came out at 155%. In addition, the z-score in assay [3] (setting [10]) was -1.09; in [3] (setting [11]), -0.542; in assay [3] (setting [12]), -0.613. For the same compound, the fluorescence slope in [5] is -0.447 (inactive). Also, the NADPH fluorescence slope in assay [6] was -0.000176 (inactive). Moreover, in assay [7], the slope is 0.00481 (inactive). Besides, in assay [8], the compound was classed as inactive.
On to `CN(C)S(=O)(=O)Nc1ccc(NS(=O)(=O)N(C)C)c(S(=O)(=O)c2ccccc2)c1`, for which the cell count in [1] was 341. Moreover, the inhibition is -11.9% (inactive) in assay [1], -131% (inactive) in [2], 7.73% (inactive) in assay [4] and -7.02% (inactive) in [9]. In assay [2], this compound yielded a nuclei count of 99.4%. In addition, the results for the z-score in assay [3] (setting [10]), in assay [3] (setting [11]) and in [3] (setting [12]) were -0.765, 0.48 and -2.08, respectively. Moreover, the fluorescence slope in assay [5] was -0.495 (inactive). In addition, the NADPH fluorescence slope in assay [6] was -0.000114 (inactive). In assay [7], the slope was 0.00381 (inactive). Also, the outcome in assay [8] was inactive.
For the compound `CCOC(=O)CC1=C(C(=O)OCC)C(c2cc(OC)c(OC)cc2OC)C(C#N)=C(N)O1` (centres undefined), in assay [1], the cell count worked out at 433. The inhibition was -10% (inactive) in [1], -66.1% (inactive) in [2], -8.27% (inactive) in [4] and 15.6% (inactive) in [9]. The nuclei count in assay [2] was 106%. Also, the values for the z-score in assay [3] (setting [10]), in [3] (setting [11]) and in assay [3] (setting [12]) were 1.93, -1.51 and -0.137, respectively. Further, the fluorescence slope in assay [5] is -0.345 (inactive). Further, the NADPH fluorescence slope in assay [6] is 6.8e-06 (inactive). The slope in assay [7] is 0.00515 (inactive). Also, the outcome in assay [8] was inactive.
Consider `CCN1CC2=C(OC(N)=C(C#N)C2c2ccccc2)/C(=C\c2ccccc2)C1` (centres undefined), for which the cell count in assay [1] was 489. The inhibition was -6.9% (inactive) in [1], -190% (inactive) in assay [2], 9.61% (inactive) in assay [4] and 14.6% (inactive) in [9]. Further, in assay [2], the nuclei count amounted to 174%. Further, the z-score in assay [3] (setting [10]) is 0.232; in [3] (setting [11]) it was -0.856; in assay [3] (setting [12]), 0.432. In [5], the fluorescence slope was -0.332 (inactive). Also, in assay [6], the NADPH fluorescence slope was -1.3e-05 (inactive). In addition, in [7], the slope was 0.00402 (inactive). Besides, in assay [8], the outcome is “active; no signal in intestine only”.
On to `C=CCSc1nc(C)c(CC=C)c(=O)[nH]1`, for which, in [1], the cell count was determined as 482. Further, the inhibition in assay [1] is -4.7% (inactive); in assay [2], -71.1% (inactive); in [4] it was 11.9% (inactive); in assay [9], 31.6% (inactive). In assay [2], this compound gave a nuclei count of 87.6%. The z-score in [3] (setting [10]) was 0.711; in assay [3] (setting [11]), -0.59; in assay [3] (setting [12]), 0.352. Further, the fluorescence slope in assay [5] was -0.472 (inactive). Also, the NADPH fluorescence slope in assay [6] is -1.2e-06 (inactive). Moreover, in assay [7], the slope is 0.00783 (inactive). In addition, the compound was classed as inactive in assay [8].
Take `CN(C)C=C1C(=O)c2ccccc2C1=O`: the cell count in [1] amounted to 574. Also, the inhibition in [1] is -5.6% (inactive); in assay [2], -153% (inactive); in assay [4], 11.9% (inactive); in assay [9] it was 60.8% (active). Also, in assay [2], the nuclei count was determined as 132%. The z-score in assay [3] (setting [10]) is -0.195; in assay [3] (setting [11]), -0.125; in assay [3] (setting [12]) it was -0.0657. For the same compound, the fluorescence slope in [5] is -0.423 (inactive). For the same compound, the NADPH fluorescence slope in assay [6] is -4.2e-05 (inactive). Further, in assay [7], the slope was 0.00438 (inactive). Also, the compound was called inactive in assay [8].
Consider `COC(=O)/C(=C1/Oc2cc(C)oc(=O)c2S1)C(F)(F)F`, for which the cell count in assay [1] was found to be 330. Also, the inhibition in [1] is -2.4% (inactive); in assay [2], -59.5% (inactive); in assay [4] it was 28% (inactive); in assay [9], 5.01% (inactive). The compound further registered a nuclei count in [2] of 177%. Moreover, the z-score in assay [3] (setting [10]) amounted to 1.64; in [3] (setting [11]) it was 0.462; in assay [3] (setting [12]), 0.469. The fluorescence slope in assay [5] is -0.427 (inactive). Further, the NADPH fluorescence slope in assay [6] was -0.000106 (inactive). For the same compound, the slope in [7] is 0.0045 (inactive). Also, in assay [8], the compound was called inactive.
